Measurements pooled from the literature.
Compare with care: the assays were run in different laboratories.
Target: Cytochrome P450 3A4 (CYP3A4, Homo sapiens, UniProt P08684)

| SMILES | assay | system | conditions | endpoint | value |
| --- | --- | --- | --- | --- | --- |
| CCc1cc(/C(C)=N/OCc2ccc(C3CCCCC3)c(C(F)(F)F)c2)ccc1CN1CC(C(=O)O)C1 | enzyme activity, inhibitor | human, liver microsomes | 200 µM, 20 min, testosterone probe | inhibition | 72.7% |
| C=CC(=O)Nc1cc(Nc2nccc(Nc3cc(Cl)c(F)cc3C(C)(C)O)n2)c(OC)cc1N1CC[C@@H](N(C)C)C1 | enzyme activity, inhibitor | human, liver microsomes | 10 µM | inhibition | 24.3% |
| CCN(Cc1cnc2nc(N)nc(N)c2n1)c1ccc(C(=O)N2CCC(C(=O)OC)CC2)cc1 | enzyme activity, inhibitor, luciferase | – | 10 µM | inhibition | -13.9% |
| O=C(N[C@H](Cc1c[nH]c2ccccc12)C(=O)Nc1ccncc1)c1ccc(-c2cc(F)ccc2F)cc1F | enzyme activity, inhibitor | human, liver microsomes | 1 µM | inhibition | 74% |
| CC(=O)c1cccc(OCc2cc(C(=O)N(C)[C@@H](C)c3ccccn3)no2)c1 | enzyme activity, inhibitor | human, liver microsomes | – | IC50 | 27 µM |
| CCOC(=O)C1CCN(C(=O)c2ccc(N(CC)Cc3cnc4nc(N)nc(N)c4n3)cc2)CC1 | enzyme activity, inhibitor, luciferase | – | 10 µM | inhibition | -13.6% |
| NCCCCCC(=O)NCc1cccnc1 | thermal stability | – | – | ΔTm | -0.2 °C |
| COC(=O)C1CCN(C(=O)Cc2ccc(NCc3cnc4nc(N)nc(N)c4n3)cc2)CC1 | enzyme activity, inhibitor, luciferase | – | 10 µM | inhibition | -1.83% |
| CC(C)(C)OC(=O)N[C@H](CSCCC(=O)NCc1cccnc1)Cc1c[nH]c2ccccc12 | thermal stability | – | – | ΔTm | 0.2 °C |
| COC(=O)C1CCN(C(=O)c2ccc(N(CCO)Cc3cnc4nc(N)nc(N)c4n3)cc2)CC1 | enzyme activity, inhibitor, luciferase | – | 10 µM | inhibition | -27.6% |
| CC(C)(C)OC(=O)N[C@H](CSCCC(=O)NCc1cccnc1)CC1CCCCC1 | thermal stability | – | – | ΔTm | -2 °C |
| COc1cc2c(c(OC)c1OC)-c1c(cc3c(c1OC)OCO3)[C@H](OC(=O)c1ccccc1)[C@@](C)(O)[C@@H](C)C2 | enzyme activity, inhibitor | – | 15 min, pH 7.4 | IC50 | 25 µM |
| CC1(C)CCC2(CC1)N[C@@H](C(=O)N[C@@H]1CC[C@@H](C(N)=O)OC1)[C@H](c1ccnc(Cl)c1F)[C@]21C(=O)Nc2cc(Cl)ccc21 | enzyme activity, inhibitor | human, liver microsomes | with preincubation, midazolam probe | kinact | 0.00103 s⁻¹ |
